# Assay results published in ChEMBL document CHEMBL4219216, “2-Aminoquinazolin-4(3H)-one based plasmepsin inhibitors with improved hydrophilicity and selectivity” (Bioorg Med Chem, 2018).
# Legend:
# [1] = target: Plasmepsin 4 (Plasmodium falciparum, UniProt Q17SB2); test: Inhibition of Plasmodium falciparum plasmepsin 4 using DABCYL-Glu-Arg-Nle-Phe-Leu-Ser-Phe-Pro-EDANS as substrate preincubated for 30 mins followed by substrate addition measured every 1 min within 8 to 15 mins by FRET assay
# Procedure, shortened: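 Plm IV in 0.1 M NaOAc pH 4.5 with 10% glycerol; compounds tested at 0.01–100 μM, preincubated with enzyme 30 min at 37 °C. […] Fluorescence (Ex 336/Em 490 nm) read at 37 °C; rate taken from the linear interval. Triplicate; IC50 fitted from rates; pepstatin A control.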
# [2] = Solubility of the compound in Tris-buffer at pH 7.4 after 16 hrs by HPLC method; type: physicochemical; details: for solubility at 16 h: Tris buffer, pH 7.4
# Procedure, shortened: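 A DMSO stock (≈10 mg/mL) was diluted 10 µL into 2 mL of 0.05 M TRIS pH 7.4 (0.5% DMSO final) and shaken 16 h at 25 °C. After filtering off the precipitate, the solution was quantified by reversed-phase HPLC (UV 210 or 254 nm) against a methanol-diluted ≈0.05 mg/mL standard. Working range ≈0.005-0.05 mg/mL.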
# [3] = target: Plasmepsin II (Plasmodium falciparum, UniProt P46925); test: Inhibition of Plasmodium falciparum plasmepsin-2 using DABCYL-Glu-Arg-Nle-Phe-Leu-Ser-Phe-Pro-EDANS as substrate preincubated for 30 mins followed by substrate addition measured every 1 min within 8 to 15 mins by FRET assay
# Procedure, shortened: (§1)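 Test compounds at 0.01-100 μM preincubated with enzyme in 0.1 M NaOAc pH 4.5, 10% glycerol, for 30 min at 37 °C. […] Fluorescence (Ex 336, Em 490 nm) read at 37 °C. Rate taken from the linear interval only. Triplicate experiments, IC50 from dose-response fit.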
# [4] = target: Plasmepsin I (Plasmodium falciparum, UniProt P39898); test: Inhibition of Plasmodium falciparum plasmepsin-1 using DABCYL-Glu-Arg-Nle-Phe-Leu-Ser-Phe-Pro-EDANS as substrate preincubated for 30 mins followed by substrate addition measured every 1 min within 8 to 15 mins by FRET assay; procedure, shortened: as §1
# [5] = target: Cathepsin D (Homo sapiens, UniProt P07339); test: Inhibition of human cathepsin D using DABCYL-Glu-Arg-Nle-Phe-Leu-Ser-Phe-Pro-EDANS as substrate preincubated for 30 mins followed by substrate addition measured every 1 min within 8 to 15 mins by FRET assay
# [6] = target: Plasmepsin I (Plasmodium falciparum) (UniProt P39898); test: Inhibition of Plasmodium falciparum plasmepsin-1 using DABCYL-Glu-Arg-Nle-Phe-Leu-Ser-Phe-Pro-EDANS as substrate preincubated for 30 mins followed by substrate addition measured every 1 min within 8 to 15 mins by FRET assay
# Sequence of Plasmepsin I (Plasmodium falciparum) (P39898 whole entry, looked up): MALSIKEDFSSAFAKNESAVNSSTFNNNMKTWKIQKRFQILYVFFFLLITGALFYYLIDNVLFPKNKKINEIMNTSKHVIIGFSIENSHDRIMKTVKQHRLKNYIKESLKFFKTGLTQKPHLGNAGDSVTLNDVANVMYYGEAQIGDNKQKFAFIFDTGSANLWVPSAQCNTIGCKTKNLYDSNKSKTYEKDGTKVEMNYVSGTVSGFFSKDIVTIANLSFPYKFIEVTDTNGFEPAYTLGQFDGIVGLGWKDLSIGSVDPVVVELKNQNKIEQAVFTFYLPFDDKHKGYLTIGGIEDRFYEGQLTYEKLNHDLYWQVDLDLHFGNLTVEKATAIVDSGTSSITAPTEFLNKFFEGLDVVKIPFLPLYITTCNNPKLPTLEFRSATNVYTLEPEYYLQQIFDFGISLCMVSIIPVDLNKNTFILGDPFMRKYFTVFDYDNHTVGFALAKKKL
# Sequence of Cathepsin D (P07339 65-162 limits assumed): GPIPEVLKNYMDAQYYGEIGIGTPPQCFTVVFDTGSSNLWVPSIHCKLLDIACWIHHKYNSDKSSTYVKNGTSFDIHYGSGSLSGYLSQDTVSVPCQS
# Sequence of Cathepsin D (P07339 169-412 limits assumed): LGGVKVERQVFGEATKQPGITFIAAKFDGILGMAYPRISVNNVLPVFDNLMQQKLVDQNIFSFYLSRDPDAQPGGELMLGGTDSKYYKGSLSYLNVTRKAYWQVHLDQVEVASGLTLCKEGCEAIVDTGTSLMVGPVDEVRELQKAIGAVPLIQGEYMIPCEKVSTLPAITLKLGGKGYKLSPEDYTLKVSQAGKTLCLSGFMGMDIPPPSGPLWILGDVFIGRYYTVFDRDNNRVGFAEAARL
# Sequence of Plasmepsin II (P46925 whole entry): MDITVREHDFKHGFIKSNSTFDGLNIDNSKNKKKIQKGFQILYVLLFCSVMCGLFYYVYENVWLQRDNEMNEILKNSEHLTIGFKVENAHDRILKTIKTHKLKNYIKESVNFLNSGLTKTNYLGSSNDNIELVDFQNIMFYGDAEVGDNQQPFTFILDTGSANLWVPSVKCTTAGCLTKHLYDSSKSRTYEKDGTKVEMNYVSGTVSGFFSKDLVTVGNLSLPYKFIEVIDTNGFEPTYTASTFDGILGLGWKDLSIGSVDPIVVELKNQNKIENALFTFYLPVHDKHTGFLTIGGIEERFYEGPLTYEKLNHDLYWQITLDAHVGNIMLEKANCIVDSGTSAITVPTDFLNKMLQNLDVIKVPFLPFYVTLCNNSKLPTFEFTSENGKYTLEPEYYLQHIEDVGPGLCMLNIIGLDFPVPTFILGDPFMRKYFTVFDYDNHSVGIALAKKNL
# Sequence of Plasmepsin I (P39898 whole entry): as the sequence (P39898 whole entry, looked up) above
# Sequence of Plasmepsin 4 (Q17SB2 whole entry): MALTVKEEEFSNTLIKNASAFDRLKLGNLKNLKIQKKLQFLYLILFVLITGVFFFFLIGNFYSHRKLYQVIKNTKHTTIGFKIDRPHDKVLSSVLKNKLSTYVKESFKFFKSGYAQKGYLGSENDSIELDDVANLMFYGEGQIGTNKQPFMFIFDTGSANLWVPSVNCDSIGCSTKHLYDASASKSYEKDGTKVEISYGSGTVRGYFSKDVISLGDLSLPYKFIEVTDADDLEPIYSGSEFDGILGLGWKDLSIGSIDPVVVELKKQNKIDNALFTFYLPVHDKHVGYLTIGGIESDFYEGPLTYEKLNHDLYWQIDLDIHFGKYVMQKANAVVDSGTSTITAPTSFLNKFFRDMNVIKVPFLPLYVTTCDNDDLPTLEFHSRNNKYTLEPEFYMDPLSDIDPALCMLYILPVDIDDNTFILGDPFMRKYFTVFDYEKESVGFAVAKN
Structure (SMILES),IC50 [1] [nM],solubility at 16 h [2] [µg/mL],IC50 [3] [nM],IC50 [4] [nM],IC50 [5] [nM],IC50 [6] [nM],"solubility ([2]; buffer, pH 7.4, 16 h) [µg/mL]"
CCCCCc1ccc(-c2ccc3c(=O)n(C[C@@H]4CC[C@H](c5ccccc5)O4)c(N)nc3c2)cc1,100,< 0.01,,,,,
Nc1nc2cc(-c3ccccc3)cc(-c3ccc(C(=O)O)cc3)c2c(=O)n1C[C@@H]1CC[C@H](c2ccccc2)O1,500,,280,600,20000,,
CCCCCc1ccc(-c2cc(-c3ccc(C(=O)O)cc3)c3c(=O)n(CC4CCCO4)c(N)nc3c2)cc1 (racemic),45,0.03,23,2400,29000,,
Nc1nc2cc(-c3ccccc3)cc(-c3ccc(C(=O)O)cc3)c2c(=O)n1CC1CCCO1 (racemic),1400,,330,3500,100000,,
Oc1ccc(/C=C/c2cc(O)cc(O)c2)cc1 [RESVERATROL],,,,,138000,,
Nc1nc2cc(-c3ccc(CCCc4ccccc4)cc3)ccc2c(=O)n1CC1CCCO1 (racemic),100,,700,1300,> 100000,,
Nc1nc2cc(-c3ccccc3)cc(-c3cccnc3)c2c(=O)n1CC1CCCO1 (racemic),1500,,480,3000,71000,,
Nc1nc2cc(-c3ccc(CCCc4ccccc4)cc3)ccc2c(=O)n1C[C@@H]1CC[C@H](c2ccccc2)O1,130,< 0.01,,,,,
Nc1nc2cc(-c3ccccc3)cc(-c3cccc(C(=O)O)c3)c2c(=O)n1CC1CCCO1 (racemic),1500,,500,1000,98000,,
NC(=O)c1ccc(-c2cc(-c3ccccc3)cc3nc(N)n(CC4CCCO4)c(=O)c23)cc1 (racemic),2500,,600,3400,> 100000,,
CCCCCc1ccc(-c2cc(CCC(=O)O)c3c(=O)n(CC4CCCO4)c(N)nc3c2)cc1 (racemic),42,0.1,27,50,21000,,
Nc1cccc(-c2cc(-c3ccccc3)cc3nc(N)n(CC4CCCO4)c(=O)c23)c1 (racemic),1000,,820,2000,93000,,
Nc1nc2cc(-c3ccccc3)cc(-c3ccncc3)c2c(=O)n1CC1CCCO1 (racemic),2400,,1000,5000,> 100000,,
CC(C)CC(=O)N[C@H](C(=O)N[C@H](C(=O)N[C@@H](CC(C)C)[C@@H](O)CC(=O)N[C@@H](C)C(=O)N[C@@H](CC(C)C)[C@@H](O)CC(=O)O)C(C)C)C(C)C [PEPSTATIN],0.3,,,0.42,,0.42,
CCCCCCCCc1cc(CCC(=O)O)c2c(=O)n(CC3CCCO3)c(N)nc2c1 (racemic),110,,22,20,430,,
Nc1nc2cc(-c3ccc(CCCc4ccccc4)cc3)cc(CCC(=O)O)c2c(=O)n1CC1CCCO1 (racemic),30,,80,740,13000,,0.01
CCCCCc1ccc(-c2ccc3c(=O)n(CC4CCCO4)c(N)nc3c2)cc1 (racemic),92,,75,700,3200,,
